Reference: ChEMBL document CHEMBL4689842, “EUbOPEN Chemogenomics Library wave 1” (2021)

How the values were obtained:
Assay type in all cases: toxicity, cell-based
[1] = test system: Fibroblast; assay: Multiplex assay against human fibroblast
How it was run: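 Live cells were stained at seeding with Hoechst33342, BioTracker Green Microtubule Cytoskeleton Dye, MitoTracker Red and Annexin V Alexa Fluor 680. Following compound addition, they were imaged on a CQ1 microscope at 37°C and 5% CO2 and gated by CellPathfinder machine learning into Hoechst high-intensity objects or normal cells, with normal cells split into healthy, pyknosed or fragmented nuclei and pyknosed cells into mitotic or apoptotic. Tubulin, mitochondrial-mass and membrane-permeability phenotypes are per cents of healthy-nucleus cells.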

[2] = test system: Fibroblast; assay: Incucyte cell viability with human fibroblast; details: 10 µM, compound concentration 10 uM; note: filed as whole numbers so only -1 and 0 and 1 occur
[3] = test system: HEK-293T; assay: Incucyte cell viability with HEK293T; details: human, 10 µM, compound concentration 10 uM; note: filed as whole numbers so only -1 and 0 and 1 occur
[4] = test system: U2OS; assay: Incucyte cell viability with U2OS; details: human, 10 µM, compound concentration 10 uM; note: filed as whole numbers so only -1 and 0 and 1 occur
[5] = 12 h, 1 µM, compound concentration 1 uM, replicate 1
[6] = 12 h, 1 µM, compound concentration 1 uM, replicate 2
[7] = 12 h, 10 µM, compound concentration 10 uM, replicate 1
[8] = 12 h, 10 µM, compound concentration 10 uM, replicate 2
[9] = 24 h, 1 µM, compound concentration 1 uM, replicate 1
[10] = 24 h, 1 µM, compound concentration 1 uM, replicate 2
[11] = 24 h, 10 µM, compound concentration 10 uM, replicate 1
[12] = 24 h, 10 µM, compound concentration 10 uM, replicate 2
[13] = 48 h, 1 µM, compound concentration 1 uM, replicate 1
[14] = 48 h, 1 µM, compound concentration 1 uM, replicate 2
[15] = 48 h, 10 µM, compound concentration 10 uM, replicate 1
[16] = 48 h, 10 µM, compound concentration 10 uM, replicate 2
[17] = 0 h, replicate number 1, timepoint 0 hours
[18] = 6 h, replicate number 2, timepoint 6 hours
[19] = 12 h, replicate number 1, timepoint 12 hours
[20] = 18 h, replicate number 1, timepoint 18 hours
[21] = 24 h, replicate number 1, timepoint 24 hours

With `CCc1cc2c(cc1CC)CC(NC[C@H](O)c1ccc(O)c3[nH]c(=O)ccc13)C2` [INDACATEROL] the “Population Apoptotic (%)” value [1, 5] was 57%, the “Population Fragmented Nuclei (%)” value [1, 5] was 22% and the “Population Healthy Nuclei (%)” value [1, 5] was 53%. For the same molecule, the “Population Hoechst High Intensity Objects (%)” value [1, 5] was 9%, the “Population Membrane Permeable-Phenotype (%)” value [1, 5] was 21% and the “Population Mitochondria Different-Phenotype (%)” value [1, 5] was 10%. The “Population Mitotic Cells (%)” value [1, 5] was 42%, the “Population Normal (%)” value [1, 5] was 90% and the “Population Pyknosed Nuclei (%)” value [1, 5] was 23%. The “Population Tubulin-Different-Phenotype (%)” value [1, 5] was 35%, the “Total Cell Count” value [1, 5] was 187 and the “Population Apoptotic (%)” value [1, 6] was 33%. For the same molecule, the “Population Fragmented Nuclei (%)” value [1, 6] was 3%, the “Population Healthy Nuclei (%)” value [1, 6] was 92% and the “Population Hoechst High Intensity Objects (%)” value [1, 6] was 7%. The “Population Membrane Permeable-Phenotype (%)” value [1, 6] was 1%, the “Population Mitochondria Different-Phenotype (%)” value [1, 6] was 11% and the “Population Mitotic Cells (%)” value [1, 6] was 66%. For the same molecule, the “Population Normal (%)” value [1, 6] was 92%, the “Population Pyknosed Nuclei (%)” value [1, 6] was 4% and the “Population Tubulin-Different-Phenotype (%)” value [1, 6] was 14%. The “Total Cell Count” value [1, 6] was 71, the “Population Apoptotic (%)” value [1, 7] was 71% and the “Population Fragmented Nuclei (%)” value [1, 7] was 35%. The “Population Healthy Nuclei (%)” value [1, 7] was 45%, the “Population Hoechst High Intensity Objects (%)” value [1, 7] was 22% and the “Population Membrane Permeable-Phenotype (%)” value [1, 7] was 1%. For the same molecule, the “Population Mitochondria Different-Phenotype (%)” value [1, 7] was 43%, the “Population Mitotic Cells (%)” value [1, 7] was 28% and the “Population Normal (%)” value [1, 7] was 77%. The “Population Pyknosed Nuclei (%)” value [1, 7] was 19%, the “Population Tubulin-Different-Phenotype (%)” value [1, 7] was 74% and the “Total Cell Count” value [1, 7] was 230. For the same molecule, the “Population Apoptotic (%)” value [1, 8] was 68%, the “Population Fragmented Nuclei (%)” value [1, 8] was 15% and the “Population Healthy Nuclei (%)” value [1, 8] was 64%. For the same molecule, the “Population Hoechst High Intensity Objects (%)” value [1, 8] was 6%, the “Population Membrane Permeable-Phenotype (%)” value [1, 8] was 23% and the “Population Mitochondria Different-Phenotype (%)” value [1, 8] was 98%. For the same molecule, the “Population Mitotic Cells (%)” value [1, 8] was 31%, the “Population Normal (%)” value [1, 8] was 93% and the “Population Tubulin-Different-Phenotype (%)” value [1, 8] was 88%. The “Total Cell Count” value [1, 8] was 71, the “Population Apoptotic (%)” value [1, 9] was 69% and the “Population Fragmented Nuclei (%)” value [1, 9] was 23%. For the same molecule, the “Population Healthy Nuclei (%)” value [1, 9] was 62%, the “Population Hoechst High Intensity Objects (%)” value [1, 9] was 10% and the “Population Membrane Permeable-Phenotype (%)” value [1, 9] was 18%. The “Population Mitochondria Different-Phenotype (%)” value [1, 9] was 5%, the “Population Mitotic Cells (%)” value [1, 9] was 30% and the “Population Normal (%)” value [1, 9] was 89%. For the same molecule, the “Population Pyknosed Nuclei (%)” value [1, 9] was 13%, the “Population Tubulin-Different-Phenotype (%)” value [1, 9] was 36% and the “Total Cell Count” value [1, 9] was 184. For the same molecule, the “Population Apoptotic (%)” value [1, 10] was 14%, the “Population Fragmented Nuclei (%)” value [1, 10] was 4% and the “Population Healthy Nuclei (%)” value [1, 10] was 86%. For the same molecule, the “Population Hoechst High Intensity Objects (%)” value [1, 10] was 3%, the “Population Membrane Permeable-Phenotype (%)” value [1, 10] was 0% and the “Population Mitochondria Different-Phenotype (%)” value [1, 10] was 10%. For the same molecule, the “Population Mitotic Cells (%)” value [1, 10] was 85%, the “Population Normal (%)” value [1, 10] was 96% and the “Population Pyknosed Nuclei (%)” value [1, 10] was 9%. For the same molecule, the “Population Tubulin-Different-Phenotype (%)” value [1, 10] was 12%, the “Total Cell Count” value [1, 10] was 73 and the “Population Apoptotic (%)” value [1, 11] was 71%. For the same molecule, the “Population Fragmented Nuclei (%)” value [1, 11] was 30%, the “Population Healthy Nuclei (%)” value [1, 11] was 49% and the “Population Hoechst High Intensity Objects (%)” value [1, 11] was 33%. For the same molecule, the “Population Membrane Permeable-Phenotype (%)” value [1, 11] was 5%, the “Population Mitochondria Different-Phenotype (%)” value [1, 11] was 55% and the “Population Mitotic Cells (%)” value [1, 11] was 28%. For the same molecule, the “Population Normal (%)” value [1, 11] was 66%, the “Population Pyknosed Nuclei (%)” value [1, 11] was 19% and the “Population Tubulin-Different-Phenotype (%)” value [1, 11] was 77%. The “Total Cell Count” value [1, 11] was 243, the “Population Apoptotic (%)” value [1, 12] was 89% and the “Population Fragmented Nuclei (%)” value [1, 12] was 11%. For the same molecule, the “Population Healthy Nuclei (%)” value [1, 12] was 67%, the “Population Hoechst High Intensity Objects (%)” value [1, 12] was 6% and the “Population Membrane Permeable-Phenotype (%)” value [1, 12] was 59%. For the same molecule, the “Population Mitochondria Different-Phenotype (%)” value [1, 12] was 100%, the “Population Mitotic Cells (%)” value [1, 12] was 10% and the “Population Normal (%)” value [1, 12] was 93%. For the same molecule, the “Population Pyknosed Nuclei (%)” value [1, 12] was 20%, the “Population Tubulin-Different-Phenotype (%)” value [1, 12] was 86% and the “Total Cell Count” value [1, 12] was 78. For the same molecule, the “Population Apoptotic (%)” value [1, 13] was 30%, the “Population Fragmented Nuclei (%)” value [1, 13] was 29% and the “Population Healthy Nuclei (%)” value [1, 13] was 64%. The “Population Hoechst High Intensity Objects (%)” value [1, 13] was 10%, the “Population Membrane Permeable-Phenotype (%)” value [1, 13] was 20% and the “Population Mitochondria Different-Phenotype (%)” value [1, 13] was 0%. The “Population Mitotic Cells (%)” value [1, 13] was 69%, the “Population Normal (%)” value [1, 13] was 89% and the “Population Pyknosed Nuclei (%)” value [1, 13] was 6%. The “Population Tubulin-Different-Phenotype (%)” value [1, 13] was 20%, the “Total Cell Count” value [1, 13] was 222 and the “Population Apoptotic (%)” value [1, 14] was 100%. The “Population Fragmented Nuclei (%)” value [1, 14] was 37%, the “Population Healthy Nuclei (%)” value [1, 14] was 60% and the “Population Hoechst High Intensity Objects (%)” value [1, 14] was 15%. The “Population Membrane Permeable-Phenotype (%)” value [1, 14] was 7%, the “Population Mitochondria Different-Phenotype (%)” value [1, 14] was 4% and the “Population Mitotic Cells (%)” value [1, 14] was 0%. For the same molecule, the “Population Normal (%)” value [1, 14] was 84%, the “Population Pyknosed Nuclei (%)” value [1, 14] was 1% and the “Population Tubulin-Different-Phenotype (%)” value [1, 14] was 35%. For the same molecule, the “Total Cell Count” value [1, 14] was 82, the “Population Apoptotic (%)” value [1, 15] was 70% and the “Population Fragmented Nuclei (%)” value [1, 15] was 38%. The “Population Healthy Nuclei (%)” value [1, 15] was 46%, the “Population Hoechst High Intensity Objects (%)” value [1, 15] was 51% and the “Population Membrane Permeable-Phenotype (%)” value [1, 15] was 1%. For the same molecule, the “Population Mitochondria Different-Phenotype (%)” value [1, 15] was 54%, the “Population Mitotic Cells (%)” value [1, 15] was 29% and the “Population Normal (%)” value [1, 15] was 48%. For the same molecule, the “Population Pyknosed Nuclei (%)” value [1, 15] was 14%, the “Population Tubulin-Different-Phenotype (%)” value [1, 15] was 67% and the “Total Cell Count” value [1, 15] was 237. The “Population Apoptotic (%)” value [1, 16] was 66%, the “Population Fragmented Nuclei (%)” value [1, 16] was 52% and the “Population Healthy Nuclei (%)” value [1, 16] was 44%. For the same molecule, the “Population Hoechst High Intensity Objects (%)” value [1, 16] was 37%, the “Population Membrane Permeable-Phenotype (%)” value [1, 16] was 0% and the “Population Mitochondria Different-Phenotype (%)” value [1, 16] was 28%. The “Population Mitotic Cells (%)” value [1, 16] was 33%, the “Population Normal (%)” value [1, 16] was 62% and the “Population Pyknosed Nuclei (%)” value [1, 16] was 3%. The “Population Tubulin-Different-Phenotype (%)” value [1, 16] was 61%, the “Total Cell Count” value [1, 16] was 465 and the “Growth Rate” value [2, 17] was 1. The “Growth Rate” value [2, 18] was 0, the “Growth Rate” value [2, 19] was 0 and the “Growth Rate” value [2, 20] was 0. For the same molecule, the “Growth Rate” value [2, 21] was 0, the “Growth Rate” value [3, 17] was 0 and the “Growth Rate” value ([3]; 6 h, replicate number 1, timepoint 6 hours) was 0. For the same molecule, the “Growth Rate” value [3, 19] was 0, the “Growth Rate” value [3, 20] was 0 and the “Growth Rate” value [3, 21] was 0. For the same molecule, the “Growth Rate” value [4, 17] was 1, the “Growth Rate” value [4, 18] was 1 and the “Growth Rate” value [4, 19] was 1. The “Growth Rate” value ([4]; 12 h, replicate number 2, timepoint 12 hours) was 0, the “Growth Rate” value [4, 20] was 0 and the “Growth Rate” value [4, 21] was 0.
